This sample holds only a part of the variants without activity.
B1: tRNA (parent)
chain: GUUCCGUUGGCGUAAUGGUAACGCGUCUCCCUCCUAAGGAGAAGACUGCGGGUUCGAGUCCCGUACGGAACG

Variants of: B1
Assay: yeast fitness relative to wild type (ratio to wild type); higher = fitter; tRNA-Arg(CCU), competitive growth, 37 C, YPD
Outline: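 Changes in genotype frequencies gave Darwinian fitness relative to wild type. Frequencies were read by 100-nucleotide paired-end sequencing of gene amplicons before and after pooled Saccharomyces cerevisiae strains, carrying tRNA-Arg(CCU) gene variants at the native locus, were competed in YPD at 37°C for 24 hours in six replicates. A genotype was kept only with ≥ 100 starting reads, and estimates < 0.5 were set to 0.5.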

| Variant | yeast fitness |
| --- | --- |
| GUUCUGUUGGCGUAAUGGUAAGGCGUCUCCCUCCUAAGGGGAAGAUUGCGGGUUCGAGUCCUGUACGGAACG [C5U C22G A40G C46U C62U] | ≤ 0.5 |
| GUUCCGUCGGCGUAAUGGUAACGCGUCUCCCUCCUAAGGAGAAGACUGCGGGUUCGACUCCCGUACGGAACG [U8C G58C] | 0.919 |
| GUUCCGUUGGCGUAAUGGUAACGCGUCUCCCUUCUAAGGAGAAGACCGCGGGUUCGAGUCCCGUACGGAACG [C33U U47C] | 0.713 |
| GAUCCGUUGGGGUAAUGGUAACGCAUCUCCCUCCUAAGGAGAAGACUGAGGGUUCGAGUCCCGUACGGAACG [U2A C11G G25A C49A] | 0.553 |
| GUCCCGUUCGUGUAAUGGUAACGCGUCUCGCUCCUAAGGAGACGACUGCGGGUUCGAGUCCCGUACGGAACG [U3C G9C C11U C30G A43C] | 0.519 |
| GUUCCGUUGGCGUAAUGGUAACGCGUCUCCCUCCUACGGAGAAGAUUGCGGGUUCGAGUCCCGUCCCGAACG [A37C C46U A65C G67C] | ≤ 0.5 |
| GUUCCGUUGGCGUAAUGGUAACGCGUCUCCCUCCUAAGGAGAAGACUGCGGGUUCGAAUCCCGUAGGGAACG [G58A C66G] | 0.943 |
| GUUCCGUUGGCGUAAUGGUAACGCGUCUCCCUCCUAAGGAGAAGACUACGGGUUCCAGUCCUGUACGGAACG [G48A G56C C62U] | 0.65 |
| GUUCCGUUGGGGUAAUGGUAACGCGUCUCCCACCUGAGGAGAAGAUUGCGGGUUCGAGUCCCGUACGGAACG [C11G U32A A36G C46U] | 0.592 |
| GUUCCAUUGGCCUAACGGUAACGCGUCUCCUUCCUAAGGAGAAGACUGCGGCUUCGAGUCCCGUACGGAACG [G6A G12C U16C C31U G52C] | 0.555 |
| GUUCCGUUGGCGUAAUGGUAACGCGUCUCCCUCCUAAGAAGAAGACUGCGGGUUCGAGUCCCGUAGGGAACG [G39A C66G] | 0.711 |
| GUUCCGUUGGCGUAAUGGUAACGCGUCUCCCUCCUAAGAAGAAGACUGCGGGUUCGAGUCCCGUAAGGAACG [G39A C66A] | 0.698 |
| GUUCCGUUGGCGUAAUAGUAACGCCUCUGCCUCCUAAGGAGAAGACUGCGGGUUCGAGUCCCGUACGGAACG [G17A G25C C29G] | ≤ 0.5 |
| GUUCCGUUGGCGUAAUGGUAACGCGUCUCCAUCCUAAGGAGAAGACUGCGGGUUAGAGUCCCGUACAGAACG [C31A C55A G67A] | ≤ 0.5 |
| GUUCCGUUGGCGUAAUGGUAACGCGUCUCCCUCCUAAGGAGAAGACUGCGGGUUAGCGUCCCGCUCGGAACG [C55A A57C U64C A65U] | 0.527 |
| GUUCAGUUGGCGUAAUGGUAACGCCUCUCCCUCCUAAGGAGAAGACUGCGGGUUCGAGUCCCGUACGGAACG [C5A G25C] | 0.86 |
| GUUCCGUUGACGUAAUGGUAACGCGUCUCCCUCCUAAGGCGAAGACUGCGGGUUCGAGUCCCGUACGGAACG [G10A A40C] | 0.771 |
| GUUCCGUUGACGUAAUGGUAACGCGUCUCCCUCCUAAGGAGAAGACCGCGGGUUCGAGUCCCGUACGGAACG [G10A U47C] | 0.589 |
| GUUCCGUUGGCGUAAUGGUAUCGCGUCUCGCUCCUAAGGAAACGACUGCGGGUUAGAGUCCCGUACGGAACG [A21U C30G G41A A43C C55A] | ≤ 0.5 |

| Variant | yeast fitness |
| --- | --- |
| GUUCCGUUGGCGUAAUGGUAACGCGUCUCCCCCCUAAGGAGAAGACUGCGGGUUCGAGUCCCGUAGGGAUCG [U32C C66G A70U] | 0.811 |
| GUUCCGUUGACGUACUGGUAACGCAUCUCCCUCCUAAGGAGAAGACUGCGGGUUGGAGCUCCGUACUGAACG [G10A A15C G25A C55G U59C C60U G67U] | ≤ 0.5 |
| GUUCCGUUGGCGUAAUGGUAACGCGUCCCCCUCCUAAGGAGAACACUGCGGGUUCGAGUCCCGUACGGAACG [U28C G44C] | 0.935 |
| GUUCCGUUGGCGUAAUGGUAACGCGUCUCCCUCCUAAGGAGAAGACUGCGGGUUCGAGUCCCGUAGGGAUCG [C66G A70U] | 0.724 |
| GUUCCGUCGGCGUAAUGGUAAAGCGUCUCCCUGCUAAGCAGAAGAUUGCGGAUUCGAGUCCCGUAUGGAACG [U8C C22A C33G G39C C46U G52A C66U] | ≤ 0.5 |
| GUUCCGUUGGCGUAACGGUAACGCGUCUCCCUCUUAAGGAGAAGACUGGGGGUUCGAGUCCCGUACGGAACG [U16C C34U C49G] | ≤ 0.5 |
| GUUCUGUUGGCGUAAUGGUAACGCCUCUCCCUCCUAAGGAGAAGACUGCGGGUUCGAGUCCCGUACGGAACG [C5U G25C] | 0.997 |
| GUUCCGUAGGCGUAAUGGUAACACGUCUCCCUCCUGAGGAGAAGACUGCGGGUUCGAGUCCCGUACGGAACG [U8A G23A A36G] | ≤ 0.5 |
| GUUCCGUUCGCGUAAUGGUAACGAGUCUCCCUCCUAAGGAGAAGACUGCGGGUUCGAGUCCCGUACGGAACG [G9C C24A] | ≤ 0.5 |
| GUUCCGUUCGCGUAAUGGUAACGCGUUUCCCUCCUAAGGAAAAGACUGCGGGUUCGAGUCCCGUACGGAACG [G9C C27U G41A] | 0.728 |
| GUCCCGUUCGUGUAAUGGUAACGCGUCUCGCUCCUAAGGAGAAGACUGCGGGUUAGAGUCCCGUACGGCACG [U3C G9C C11U C30G C55A A69C] | ≤ 0.5 |
| GUUCCGUUGGCGUAAUGGUAAUGCGUCUCCCUCCCAUGGAGAAGACUGCCGGUUCGAGUCCCGUAUGGAACG [C22U U35C A37U G50C C66U] | 0.569 |
| GUUCCGUUGGCAUAAUGGUAACGCGUCUCCCUCCUAAAGAGAAGACUGCGGGUUCGAGUGCCGUACGGAACG [G12A G38A C60G] | ≤ 0.5 |
| GUUCCGUUGGCGUAAUGGCAACGUGUCUCCCUCCUAAGGAGAAGACUGCGGGUUUGCGUCCCGUACGGAACG [U19C C24U C55U A57C] | ≤ 0.5 |
| GUUCCGUUGGCGUAAUGGUAACGCGUCUCCCUCCUAGGGAGAAGACUGGGGGUUCGCGUCCCGUACGGAACG [A37G C49G A57C] | 0.798 |
| GUUCCGAUGGCGUAAUGGUAACGCGUCUCCCUCCUAAGGAGAAGACUGCGCGUUCCAGUCACGUACGGAACG [U7A G51C G56C C61A] | ≤ 0.5 |
| GUCCCGUUAGCGUAUUGGUAACGCGUCUCACUCAUAAGGAGGAGACUGCGGGUUCGAGUCCCGUACGGAACG [U3C G9A A15U C30A C34A A42G] | ≤ 0.5 |
| GGUCCGUUGGCGUGAUGGUAACGCGUCUGCCUCCUAUGGAGAAGACUGCGGGUUCGAGUCCGGUAUGGAACG [U2G A14G C29G A37U C62G C66U] | ≤ 0.5 |
| GUUCCGUUGGCGUAAGGGUAACGCGUCUCCCUCCUAAGGAGAAGACUGCGGGUUCGAGUCCCGUACGGACCG [U16G A70C] | 0.911 |
